Holding throughout (assay type): functional, cell-based
Assay [1] deals with T1, Peroxisome proliferator-activated receptor alpha (Homo sapiens) (UniProt Q07869).
T1 sequence (whole entry): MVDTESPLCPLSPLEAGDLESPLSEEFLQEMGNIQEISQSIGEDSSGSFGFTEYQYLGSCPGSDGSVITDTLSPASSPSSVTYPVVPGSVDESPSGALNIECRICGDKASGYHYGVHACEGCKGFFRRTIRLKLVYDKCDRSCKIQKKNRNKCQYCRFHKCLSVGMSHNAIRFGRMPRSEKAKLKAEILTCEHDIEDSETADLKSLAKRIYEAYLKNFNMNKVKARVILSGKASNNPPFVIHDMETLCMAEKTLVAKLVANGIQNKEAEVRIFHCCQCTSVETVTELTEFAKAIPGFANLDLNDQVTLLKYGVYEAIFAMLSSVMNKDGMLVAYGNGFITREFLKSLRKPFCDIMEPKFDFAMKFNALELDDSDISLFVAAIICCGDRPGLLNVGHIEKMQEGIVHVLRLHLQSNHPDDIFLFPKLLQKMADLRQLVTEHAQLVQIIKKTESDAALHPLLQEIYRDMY
As to the kind of experiment: Agonist activity at human PPARalpha expressed in HEK293 cells assessed as receptor transactivation at 150 uM by luciferase reporter gene assay relative to control. In short, it runs like this: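 Cells co-transfected by calcium phosphate with human PPARα expression plasmid, luciferase reporter and renilla in serum-free medium. Ligand in DMSO (≤0.1% v/v final) added 6 h post-transfection at 150 μM. Luciferase normalized to renilla, expressed as fold activation over untreated cells; at least three separate experiments, mean ± SEM.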

The target of assay [2] is T2, Peroxisome proliferator-activated receptor alpha (Homo sapiens, UniProt Q07869).
T2 sequence (Q07869 whole entry): T1 sequence (whole entry)
Kind of assay: Agonist activity at human PPARalpha expressed in HEK293 cells assessed as receptor transactivation at by luciferase reporter gene assay. The procedure, abridged: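 Human PPARα reporter-gene transactivation: calcium phosphate co-transfection of receptor plasmid, luciferase reporter and renilla. Ligand in DMSO (≤0.1% v/v final) added 6 h after transfection at five concentrations, 1 to 150 μM. At least three separate experiments, ± SEM.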

For assay [3], the target named is T1, Peroxisome proliferator-activated receptor alpha (Homo sapiens). Kind of assay: Agonist activity at PPARalpha in human HepG2 cells assessed as increase in CPT1A mRNA expression at 150 uM after 48 hrs by RTqPCR relative to untreated control. The procedure, abridged: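 HepG2 grown in DMEM + 10% FBS, 37 °C, 5% CO2; 1×10^6 cells seeded in six-well dishes, grown 24 h, then given ligand at 150 μM or DMSO vehicle for 48 h. Total RNA by TRIzol; SYBR Green RTqPCR, primers 150 nM final, 60 ng cDNA, 40 cycles. CPT1A normalized to cyclophilin and to vehicle-treated cells; mean ± SEM of four determinations in duplicate.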

Calls of active or inactive are those of the source. No cut-off for these calls is given here.

In the case of `COc1ccc2sc(SC(C)(C)C(=O)O)nc2c1`, the fold change (FC) in assay [1] turned out to be 2. Also, the EC50 in assay [2] stood at 45.8 µM.
Regarding `CC(C)(Sc1ccccn1)C(=O)O`, in assay [1], the result was inactive.
`CC(C)(Sc1nc2cc(Cl)ccc2s1)C(=O)O`: the fold change (FC) in assay [1] worked out at 1.6. In addition, the EC50 in assay [2] was determined as 35.9 µM.
Taken in the same sequence, the figures for `CC(Sc1nc2cc(Br)ccc2s1)C(=O)O` (racemic) were 3.2 and 9.3 µM.
For the molecule `CC(C)(Sc1nc2cc(Br)ccc2s1)C(=O)O`, in assay [1], the fold change (FC) came to 4.5. Besides, the concentration for a half-maximal effect (EC50) in assay [2] was found to be 2.5 µM. Further, in assay [3], the outcome was Active.
Regarding `CC(C)(Sc1nc2ccccc2s1)C(=O)O`, in assay [1], the result was inactive.
On to `CC(C)(Sc1nc2ccc(C(F)(F)F)cc2s1)C(=O)O`, for which the fold change (FC) in assay [1] came to 1.7. For the same molecule, the EC50 in assay [2] amounted to 36.1 µM.
For `CCOc1ccc2nc(SC(C)(C)C(=O)O)sc2c1`, in that order: 3.3 and 69.3 µM.
As for `CC(Sc1nc2cc(C#N)ccc2s1)C(=O)O` (racemic), the outcome in assay [1] was inactive.
In the case of `CCCC(Sc1nc2cc(Cl)ccc2s1)C(=O)O` (racemic), the fold change (FC) in assay [1] stood at 2.7. The EC50 in assay [2] was 9.3 µM.
Take `C[C@@H](Sc1nc2cc(Cl)ccc2s1)C(=O)O`: the fold change (FC) in assay [1] is 4.5. Also, the EC50 in assay [2] was 73.5 µM.
Consider `COc1ccc2sc(S[C@H](C)C(=O)O)nc2c1`, for which the fold change (FC) in assay [1] turned out to be 2.3. In assay [2], the EC50 is 57.3 µM.
On to `CC(C)(Sc1cccs1)C(=O)O`, for which the outcome in assay [1] was inactive.
In the case of `CC(C)(Sc1ccc(Cl)s1)C(=O)O`, the fold change (FC) in assay [1] worked out at 2.8; in assay [3] it was 2. Further, the EC50 in assay [2] is 1.8 µM.
As for `CCCCCCC(Sc1nc2cc(Cl)ccc2s1)C(=O)O` (racemic), the outcome in assay [1] was inactive.
Consider `CC(Sc1nc2cc(Cl)ccc2s1)C(=O)O` (racemic), for which the fold change (FC) in assay [1] came to 3.4. Moreover, the EC50 in assay [2] came out at 62.5 µM.
For `COc1ccc2sc(S[C@@H](C)C(=O)O)nc2c1`, in assay [1], the fold change (FC) is 2.9. The EC50 in assay [2] was 1.9 µM. Moreover, the outcome in assay [3] was Active.
As to `CC(C)(Sc1nc2ccc(C#N)cc2s1)C(=O)O`, the outcome in assay [1] was inactive.
Still for that read-out and setting: in the case of `CC(C)(Sc1nc2cc(C(F)(F)F)ccc2s1)C(=O)O` it was “inactive”.
For the molecule `CC(C)(Oc1ccc(Cl)cc1)C(=O)O`, the fold change (FC) in assay [1] was determined as 1.6; in assay [3] it was 2.
With `CC(C)(Sc1nc2ccc(Br)cc2s1)C(=O)O`, the fold change (FC) in assay [1] was 2.6. The EC50 in assay [2] came out at 45.8 µM.
With `COc1ccc2sc(SC(C)C(=O)O)nc2c1` (racemic), in assay [1], the fold change (FC) was 2.9. Further, the EC50 in assay [2] was determined as 33.3 µM.
As for `O=C(O)C(Sc1nc2cc(Cl)ccc2s1)c1ccccc1` (racemic), in assay [1], the fold change (FC) was 1.6. For the same molecule, in assay [2], the EC50 was found to be 14.3 µM.
`CCCC(Sc1nc2ccc(OCC)cc2s1)C(=O)O` (racemic): in assay [1], the fold change (FC) was found to be 4.7. Also, in assay [2], the EC50 stood at 14.8 µM.
Taken in the same sequence, the figures for `CC(C)(Sc1nc2ccc(Cl)cc2s1)C(=O)O` were 1.7 and 38.9 µM.
For `C[C@H](Sc1nc2cc(Cl)ccc2s1)C(=O)O`, in that order: 2.6 and 55.9 µM.
For `CCOc1ccc2nc(SC(C)C(=O)O)sc2c1` (racemic), in that order: 2.6 and 9.8 µM.
For the molecule `CC(Sc1nc2ccc(Br)cc2s1)C(=O)O` (racemic), in assay [1], the fold change (FC) is 1.9. The EC50 in assay [2] worked out at 84.3 µM.
Taken in the same sequence, the figures for `CC(C)(Sc1nc2cc(C#N)ccc2s1)C(=O)O` were 1.9 and 46.3 µM.

Values taken from ChEMBL document CHEMBL1154187, “Synthesis and biological evaluation of 2-heteroarylthioalkanoic acid analogues of clofibric acid as peroxisome proliferator-activated receptor alpha agonists” (J Med Chem, 2009).
